Reference: ChEMBL document CHEMBL3286189, “Discovery and SAR studies of a novel class of cytotoxic 1,4-disubstituted piperidines via Ugi reaction” (Eur J Med Chem, 2014)

test system: HeLa; test: Cytostatic activity against human HeLa cells assessed as inhibition of cell proliferation after 72 hrs by coulter counting analysis; assay type: functional, cell-based; conditions: Homo sapiens, HeLa, 72 h
How it was run: (§1)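 Anti-proliferative screen in murine leukemia L1210, human T-lymphocyte CEM and human cervix carcinoma HeLa cultures. The value reported is the IC50, the concentration that inhibits cell proliferation by 50%.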

Compound	IC50
CC(C)(C)OC(=O)N[C@@H](CC(=O)O)C(=O)N(Cc1ccccc1)C1(C(=O)NCc2ccccc2)CCN(Cc2ccccc2)CC1	> 200 µM
CC(C)(C)OC(=O)N[C@@H](CC(N)=O)C(=O)N(Cc1ccccc1)C1(C(=O)NCc2ccccc2)CCN(Cc2ccccc2)CC1	25 µM
CNC(=O)C[C@H](NC(=O)OC(C)(C)C)C(=O)N(Cc1ccccc1)C1(C(=O)NCc2ccccc2)CCN(Cc2ccccc2)CC1	84 µM
CN(C)C(=O)C[C@H](NC(=O)OC(C)(C)C)C(=O)N(Cc1ccccc1)C1(C(=O)NCc2ccccc2)CCN(Cc2ccccc2)CC1	68 µM
COC(=O)C[C@H](NC(=O)OC(C)(C)C)C(=O)N(Cc1ccccc1)C1(C(=O)NCc2ccccc2)CCNCC1	> 167 µM
COC(=O)C[C@H](N)C(=O)N(Cc1ccccc1)C1(C(=O)NCc2ccccc2)CCN(Cc2ccccc2)CC1	100 µM
C=CCOC(=O)N1CCC(C(=O)NCc2ccccc2)(N(Cc2ccccc2)C(=O)[C@@H](N)Cc2ccccc2)CC1	63 µM
CCC(C)N(C(=O)[C@@H](N)Cc1ccccc1)C1(C(=O)NCc2ccccc2)CCN(Cc2ccccc2)CC1 (some centres undefined)	90 µM
CCC(C)N(C(=O)[C@@H](N)CC(=O)OC)C1(C(=O)NCc2ccccc2)CCN(Cc2ccccc2)CC1 (some centres undefined)	> 250 µM
CCC(C)N(C(=O)[C@@H](N)CC(=O)OC)C1(C(=O)NCc2ccccc2)CCNCC1 (some centres undefined)	> 250 µM
O=C(N[C@@H](Cc1ccccc1)C(=O)N(Cc1ccccc1)C1(C(=O)NCc2ccccc2)CCN(Cc2ccccc2)CC1)Oc1ccccc1	17 µM
CCC(C)N(C(=O)[C@H](Cc1ccccc1)NC(=O)OC(C)(C)C)C1(C(=O)NCc2ccccc2)CCN(Cc2ccccc2)CC1 (some centres undefined)	24 µM
CC(C)(C)OC(=O)N[C@@H](Cc1ccccc1)C(=O)N(Cc1ccccc1)C1(C(=O)NCc2ccccc2)CCN(C(=O)OC(C)(C)C)CC1	13 µM
CC[C@@H](C)[C@H](NC(=O)OCc1ccccc1)C(=O)N(Cc1ccccc1)C1(C(=O)NCc2ccccc2)CCN(C(=O)OC(C)(C)C)CC1	11 µM
CC(C)(C)NC(=O)C1(N(C(=O)[C@H](Cc2ccccc2)NC(=O)OCc2ccccc2)C2CC2)CCN(Cc2ccccc2)CC1	26 µM
CC(C)(C)NC(=O)C1(N(C(=O)[C@H](Cc2ccccc2)NC(=O)OCc2ccccc2)C2CC2)CCN(C(=O)OC(C)(C)C)CC1	148 µM
CC(C)(C)NC(=O)C1(N(C(=O)[C@H](Cc2ccccc2)NC(=O)OC(C)(C)C)C2CC2)CCN(Cc2ccccc2)CC1	20 µM
CC(C)(C)NC(=O)C1(N(C(=O)[C@H](Cc2ccccc2)NC(=O)OC(C)(C)C)C2CC2)CCN(C(=O)OC(C)(C)C)CC1	20 µM
CCC(C)N(C(=O)[C@@H](NC(=O)OCc1ccccc1)[C@@H](C)CC)C1(C(=O)NCc2ccccc2)CCN(Cc2ccccc2)CC1 (some centres undefined)	119 µM
CC[C@H](C)[C@H](NC(=O)OCc1ccccc1)C(=O)N(C1CC1)C1(C(=O)NCc2ccccc2)CCN(Cc2ccccc2)CC1	30 µM
COC(=O)C[C@H](NC(=O)OCc1ccccc1)C(=O)N(C1CC1)C1(C(=O)NCc2ccccc2)CCN(Cc2ccccc2)CC1	4.7 µM
COC(=O)C[C@H](NC(=O)OC(C)(C)C)C(=O)N(Cc1ccccc1)C1(C(=O)NCc2ccccc2)CCN(Cc2ccccc2)C1 (single isomer, unassigned; diastereomer 2)	18 µM

same assay, conditions: hela

Compound	IC50
COC(=O)C[C@H](NC(=O)OC(C)(C)C)C(=O)N(Cc1ccccc1)C1(C(=O)NCc2ccccc2)CCN(Cc2ccccc2)C1 (single isomer, unassigned; diastereomer-1)	16 µM

test system: CCRF-CEM; test: Cytostatic activity against human CEM cells assessed as inhibition of cell proliferation after 72 hrs by coulter counting analysis; assay type: functional, cell-based; conditions: Homo sapiens, CCRF-CEM, 72 h; how it was run: as §1

Compound	IC50
CC(C)(C)OC(=O)N[C@@H](CC(=O)O)C(=O)N(Cc1ccccc1)C1(C(=O)NCc2ccccc2)CCN(Cc2ccccc2)CC1	> 200 µM
CC(C)(C)OC(=O)N[C@@H](CC(N)=O)C(=O)N(Cc1ccccc1)C1(C(=O)NCc2ccccc2)CCN(Cc2ccccc2)CC1	26 µM
CNC(=O)C[C@H](NC(=O)OC(C)(C)C)C(=O)N(Cc1ccccc1)C1(C(=O)NCc2ccccc2)CCN(Cc2ccccc2)CC1	63 µM
CN(C)C(=O)C[C@H](NC(=O)OC(C)(C)C)C(=O)N(Cc1ccccc1)C1(C(=O)NCc2ccccc2)CCN(Cc2ccccc2)CC1	59 µM
COC(=O)C[C@H](NC(=O)OC(C)(C)C)C(=O)N(Cc1ccccc1)C1(C(=O)NCc2ccccc2)CCNCC1	124 µM
COC(=O)C[C@H](N)C(=O)N(Cc1ccccc1)C1(C(=O)NCc2ccccc2)CCN(Cc2ccccc2)CC1	104 µM
C=CCOC(=O)N1CCC(C(=O)NCc2ccccc2)(N(Cc2ccccc2)C(=O)[C@@H](N)Cc2ccccc2)CC1	54 µM
CCC(C)N(C(=O)[C@@H](N)Cc1ccccc1)C1(C(=O)NCc2ccccc2)CCN(Cc2ccccc2)CC1 (some centres undefined)	99 µM
CCC(C)N(C(=O)[C@@H](N)CC(=O)OC)C1(C(=O)NCc2ccccc2)CCN(Cc2ccccc2)CC1 (some centres undefined)	238 µM
CCC(C)N(C(=O)[C@@H](N)CC(=O)OC)C1(C(=O)NCc2ccccc2)CCNCC1 (some centres undefined)	> 250 µM
O=C(N[C@@H](Cc1ccccc1)C(=O)N(Cc1ccccc1)C1(C(=O)NCc2ccccc2)CCN(Cc2ccccc2)CC1)Oc1ccccc1	9 µM
CCC(C)N(C(=O)[C@H](Cc1ccccc1)NC(=O)OC(C)(C)C)C1(C(=O)NCc2ccccc2)CCN(Cc2ccccc2)CC1 (some centres undefined)	10 µM
CC(C)(C)OC(=O)N[C@@H](Cc1ccccc1)C(=O)N(Cc1ccccc1)C1(C(=O)NCc2ccccc2)CCN(C(=O)OC(C)(C)C)CC1	5.7 µM
CC[C@@H](C)[C@H](NC(=O)OCc1ccccc1)C(=O)N(Cc1ccccc1)C1(C(=O)NCc2ccccc2)CCN(C(=O)OC(C)(C)C)CC1	6.8 µM
CC(C)(C)NC(=O)C1(N(C(=O)[C@H](Cc2ccccc2)NC(=O)OCc2ccccc2)C2CC2)CCN(Cc2ccccc2)CC1	6 µM
CC(C)(C)NC(=O)C1(N(C(=O)[C@H](Cc2ccccc2)NC(=O)OCc2ccccc2)C2CC2)CCN(C(=O)OC(C)(C)C)CC1	15 µM
CC(C)(C)NC(=O)C1(N(C(=O)[C@H](Cc2ccccc2)NC(=O)OC(C)(C)C)C2CC2)CCN(Cc2ccccc2)CC1	19 µM
CC(C)(C)NC(=O)C1(N(C(=O)[C@H](Cc2ccccc2)NC(=O)OC(C)(C)C)C2CC2)CCN(C(=O)OC(C)(C)C)CC1	19 µM
CCC(C)N(C(=O)[C@@H](NC(=O)OCc1ccccc1)[C@@H](C)CC)C1(C(=O)NCc2ccccc2)CCN(Cc2ccccc2)CC1 (some centres undefined)	111 µM
CC[C@H](C)[C@H](NC(=O)OCc1ccccc1)C(=O)N(C1CC1)C1(C(=O)NCc2ccccc2)CCN(Cc2ccccc2)CC1	16 µM
COC(=O)C[C@H](NC(=O)OCc1ccccc1)C(=O)N(C1CC1)C1(C(=O)NCc2ccccc2)CCN(Cc2ccccc2)CC1	6.2 µM
COC(=O)C[C@H](NC(=O)OC(C)(C)C)C(=O)N(Cc1ccccc1)C1(C(=O)NCc2ccccc2)CCN(Cc2ccccc2)C1 (single isomer, unassigned; diastereomer-1)	19 µM

same assay, conditions: ccrf-cem

Compound	IC50
COC(=O)C[C@H](NC(=O)OC(C)(C)C)C(=O)N(Cc1ccccc1)C1(C(=O)NCc2ccccc2)CCN(Cc2ccccc2)C1 (single isomer, unassigned; diastereomer 2)	22 µM

test system: L1210; test: Cytostatic activity against mouse L1210 cells assessed as inhibition of cell proliferation after 48 hrs by coulter counting analysis; assay type: functional, cell-based; conditions: Mus musculus, L1210, 48 h; how it was run: as §1

Compound	IC50
CC(C)(C)OC(=O)N[C@@H](CC(=O)O)C(=O)N(Cc1ccccc1)C1(C(=O)NCc2ccccc2)CCN(Cc2ccccc2)CC1	164 µM
CC(C)(C)OC(=O)N[C@@H](CC(N)=O)C(=O)N(Cc1ccccc1)C1(C(=O)NCc2ccccc2)CCN(Cc2ccccc2)CC1	27 µM
CNC(=O)C[C@H](NC(=O)OC(C)(C)C)C(=O)N(Cc1ccccc1)C1(C(=O)NCc2ccccc2)CCN(Cc2ccccc2)CC1	94 µM
CN(C)C(=O)C[C@H](NC(=O)OC(C)(C)C)C(=O)N(Cc1ccccc1)C1(C(=O)NCc2ccccc2)CCN(Cc2ccccc2)CC1	76 µM
COC(=O)C[C@H](NC(=O)OC(C)(C)C)C(=O)N(Cc1ccccc1)C1(C(=O)NCc2ccccc2)CCNCC1	> 200 µM
COC(=O)C[C@H](N)C(=O)N(Cc1ccccc1)C1(C(=O)NCc2ccccc2)CCN(Cc2ccccc2)CC1	90 µM
C=CCOC(=O)N1CCC(C(=O)NCc2ccccc2)(N(Cc2ccccc2)C(=O)[C@@H](N)Cc2ccccc2)CC1	49 µM
CCC(C)N(C(=O)[C@@H](N)Cc1ccccc1)C1(C(=O)NCc2ccccc2)CCN(Cc2ccccc2)CC1 (some centres undefined)	81 µM
CCC(C)N(C(=O)[C@@H](N)CC(=O)OC)C1(C(=O)NCc2ccccc2)CCN(Cc2ccccc2)CC1 (some centres undefined)	244 µM
CCC(C)N(C(=O)[C@@H](N)CC(=O)OC)C1(C(=O)NCc2ccccc2)CCNCC1 (some centres undefined)	> 250 µM
O=C(N[C@@H](Cc1ccccc1)C(=O)N(Cc1ccccc1)C1(C(=O)NCc2ccccc2)CCN(Cc2ccccc2)CC1)Oc1ccccc1	3.5 µM
CCC(C)N(C(=O)[C@H](Cc1ccccc1)NC(=O)OC(C)(C)C)C1(C(=O)NCc2ccccc2)CCN(Cc2ccccc2)CC1 (some centres undefined)	4.2 µM
CC(C)(C)OC(=O)N[C@@H](Cc1ccccc1)C(=O)N(Cc1ccccc1)C1(C(=O)NCc2ccccc2)CCN(C(=O)OC(C)(C)C)CC1	5 µM
CC[C@@H](C)[C@H](NC(=O)OCc1ccccc1)C(=O)N(Cc1ccccc1)C1(C(=O)NCc2ccccc2)CCN(C(=O)OC(C)(C)C)CC1	5.1 µM
CC(C)(C)NC(=O)C1(N(C(=O)[C@H](Cc2ccccc2)NC(=O)OCc2ccccc2)C2CC2)CCN(Cc2ccccc2)CC1	6.6 µM
CC(C)(C)NC(=O)C1(N(C(=O)[C@H](Cc2ccccc2)NC(=O)OCc2ccccc2)C2CC2)CCN(C(=O)OC(C)(C)C)CC1	17 µM
CC(C)(C)NC(=O)C1(N(C(=O)[C@H](Cc2ccccc2)NC(=O)OC(C)(C)C)C2CC2)CCN(Cc2ccccc2)CC1	14 µM
CC(C)(C)NC(=O)C1(N(C(=O)[C@H](Cc2ccccc2)NC(=O)OC(C)(C)C)C2CC2)CCN(C(=O)OC(C)(C)C)CC1	14 µM
CCC(C)N(C(=O)[C@@H](NC(=O)OCc1ccccc1)[C@@H](C)CC)C1(C(=O)NCc2ccccc2)CCN(Cc2ccccc2)CC1 (some centres undefined)	83 µM
CC[C@H](C)[C@H](NC(=O)OCc1ccccc1)C(=O)N(C1CC1)C1(C(=O)NCc2ccccc2)CCN(Cc2ccccc2)CC1	11 µM
COC(=O)C[C@H](NC(=O)OCc1ccccc1)C(=O)N(C1CC1)C1(C(=O)NCc2ccccc2)CCN(Cc2ccccc2)CC1	5.3 µM
COC(=O)C[C@H](NC(=O)OC(C)(C)C)C(=O)N(Cc1ccccc1)C1(C(=O)NCc2ccccc2)CCN(Cc2ccccc2)C1 (single isomer, unassigned; diastereomer-1)	6.2 µM

same assay, conditions: l1210

Compound	IC50
COC(=O)C[C@H](NC(=O)OC(C)(C)C)C(=O)N(Cc1ccccc1)C1(C(=O)NCc2ccccc2)CCN(Cc2ccccc2)C1 (single isomer, unassigned; diastereomer 2)	9 µM
